Measurements from different studies.
Observed: cell growth or viability

Cc1c(Cl)c(=O)oc2cc(OCCCCSC#N)ccc12 — GI50 (HeLa; SRB): 6.2 µM
CCOc1ccc(-c2cc(C(=O)O)c(-c3ccc(Cl)cc3)o2)cc1 — EC50 (U2OS; MTT; 48 h): 48 µM
Cc1nc(Nc2ncc(C(=O)Nc3c(C)cccc3Cl)s2)cc(N2CC[C@H](O)C2)n1 — inhibition (SU-DHL-6; ATP luminescence; 10 µM; 72 h): 97%
C[C@H](Nc1ccc2c(c1)OCCn1cc(N3C(=O)OC[C@H]3C(F)F)nc1-2)C(N)=O — EC50 (Detroit 562; ATP luminescence; 5 days): 0.0831 µM
CCC(=CCc1c(O)cc2c(c1O)C(=O)C[C@H](c1ccccc1O)O2)CC — inhibition (HeLa; MTT; 120 µM; 48 h): 81.5%
[NH2][Pt]([NH2])([Cl])[Cl] — GI50 (HeLa; SRB): 1.9 µM
CCOc1ccc(C(=O)CC(SCc2ccc(Cl)cc2)C(=O)OC)cc1 (stereo not shown) — EC50 (SK-MEL-2; MTT; 48 h): 23 µM
CCC(=CCc1c(O)cc2c(c1O)C(=O)CC(c1ccc(O)cc1)O2)CC (stereo in doubt) — inhibition (HeLa; MTT; 0.781 µM; 48 h): 0.607%
N#CSCc1cc(=O)oc2cc(O)ccc12 — GI50 (HeLa; SRB): 3.7 µM
CCOC(=O)c1cc(-c2ccc(OCC)cc2)oc1-c1ccc(Cl)cc1 — EC50 (U2OS; MTT; 48 h): 190 µM
